Screens deposited in PubChem BioAssay by several laboratories.
SMARCA2 activ: SMARCA2 (BRM) function activators, primary screen, cell-based, luminescence, high throughput; 370,000 compounds, 1% hits; activation, % at 9.1 µM; MG213 cells, MMTV-luciferase reporter, dexamethasone, overnight; in the data active = activation above about 7.8%;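 note: 0% = vehicle wells and 100% = reference activator wells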
MC4R antagonist: MC4R antagonists of cAMP signaling, primary screen, cell-based, TR-FRET, antagonist arm of biased-ligand search; MC4R-expressing cells, MTII-stimulated cAMP, LANCE TR-FRET; inhibition, % at 6.5 µM; 360,000 compounds, 0.48% hits; AID 540295, 2011;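 active = inhibition above its plate's cutoff, the mean of tested wells on that plate plus 3 SD, cut at about 29% in these data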;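 note: 0% = Melanotan II alone and 100% = Melanotan II plus saturating MCL0020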
Target sequence (P32245 whole entry, looked up): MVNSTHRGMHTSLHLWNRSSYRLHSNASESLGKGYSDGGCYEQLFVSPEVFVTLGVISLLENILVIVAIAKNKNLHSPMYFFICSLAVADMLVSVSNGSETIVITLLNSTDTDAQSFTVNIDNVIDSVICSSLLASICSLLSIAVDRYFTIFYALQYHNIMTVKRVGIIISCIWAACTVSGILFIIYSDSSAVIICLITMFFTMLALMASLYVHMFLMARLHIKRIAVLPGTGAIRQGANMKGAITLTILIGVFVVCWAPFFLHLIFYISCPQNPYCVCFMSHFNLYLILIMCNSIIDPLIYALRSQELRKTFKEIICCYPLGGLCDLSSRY
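Assay system: human MC4R-expressing U2OS cells; reagent: Melanotan II stimulation of cells; dosing: 6.5 µM single dose; timing: compound 30 min, challenge 1 h, detection 1 h; signal: TR-FRET cAMP assay; replicates: one well per compound, no replicates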
MC4R barr agon: MC4R agonists recruiting beta-arrestin, primary screen, cell-based, luminescence, agonist arm of biased-ligand search | Melanocortin receptor 4 (Homo sapiens), P32245 | U2OS MC4R beta-arrestin complementation; percent of melanotan II response, DMSO zero | 360,000 compounds, 0.98% hits | activation, % at 8.9 µM | AID 540308, 2011;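 active = activation above a per-plate cutoff, the mean activation of sample wells on that plate plus 3 SD, cut at about 8% in these data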
CFTR F508del cor: F508del CFTR correction, initial screen, CFBE line, single point. CFBE cells, YFP halide quenching; stimulated with forskolin plus potentiator P3; % fluorescence drop versus neutral controls. activity (quench increase), % at 7.58 µM. AID 720511, 2013. 350,000 compounds, 0.36% hits;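 active = mean added fluorescence quench of at least 8% versus neutral control, with both replicates also reaching 8%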;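 note: cells transiently co-express mutant CFTR-F508del with the halide-sensitive YFP; corrector assay measuring rescue of mutant channel to the surface after 24 h compound exposure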
SMARCA2 conf: SMARCA2 (BRM) function activators, confirmation, cell-based, luminescence, triplicate | MG213 cells, MMTV-luciferase with dexamethasone, overnight; MG213 cells expressing E1A, Rb sequestered; DMSO wells 0%, reference activator 100% | activation, % at 9.1 µM | shares compounds with SMARCA2 activ | 3,500 compounds, 30% hits;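 active = activation above its plate's cutoff, the mean activation of tested wells plus 3 SD, cut at about 7.9% in these data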
VP16 Luc act: GAL4-VP16 luciferase reporter activation, counter-screen for SMARCA2 (BRM) activator project, cell-based, pG5luc, luminescence, high throughput. shares compounds with SMARCA2 activ. HEK293 GAL4-VP16 pG5luc reporter; scaled: DMSO wells 0%, SAHA wells 100%. activation, % at 9.1 µM. 3,500 compounds, 41% hits;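 active = activation above the solvent-only control well mean plus 3 SD, averaged across control plates, cut at about 5.2% in these data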
The depositor's hits bear a star; . = not tested or not shown. In the library only some 2.1% were active in any assay of this set; here they are far more common.

SMILES	SMARCA2 activ	MC4R antagonist	MC4R barr agon	CFTR F508del cor	SMARCA2 conf	VP16 Luc act
COc1ccc(C)cc1NC(=O)c1cnc2n(c1=O)CCS2	9.8*	4	-1	.	3	2
CO[C@H]1CN(C)C(=O)c2ccc(NC(=O)c3ccccc3F)cc2OC[C@@H](C)N(C(=O)c2ccccc2F)C[C@@H]1C	.	.	.	-1	.	.
Cc1[nH]c2ccccc2c1/C=N/Nc1nc2ccccc2[nH]1	21*	-4	-3	-15	9.2*	5
C/C=C/c1ccc([C@H]2[C@H](CO)N(C(=O)c3cnccn3)C23CN(C(=O)CC)C3)cc1	.	.	.	0	.	.
C[C@@H]1CN([C@H](C)CO)C(=O)Cc2cc(N(C)C)ccc2O[C@@H]1CN(C)S(=O)(=O)c1cccs1	.	.	.	5	.	.
COc1ccc(CNC(=O)c2ccc(N3CCOCC3)c([N+](=O)[O-])c2)cc1	-1	16	1	-2	.	.
Cc1cc(N2CCCC(C(=O)Nc3cccc(Cl)c3)C2)n2ncnc2n1 (configuration not stated)	-1	3	-2	-1	.	.
CN1C[C@H](O)COC[C@@H]2O[C@@H](CC(=O)N3CCN(c4ccccc4)CC3)CC[C@H]21	.	.	.	1	.	.
COc1ccc2c(c1)c1ccccc1n2C	8.9*	-6	-1	.	-2	2
C[C@@H]1CN([C@H](C)CO)C(=O)Cc2cc(NS(=O)(=O)c3cccs3)ccc2O[C@H]1CN(C)S(=O)(=O)c1ccc(F)cc1	.	.	.	0	.	.
Cc1occc1C(=O)N/N=C/c1ccc[nH]1	8.2*	13	0	0	3	2
O=C(NCc1ccccc1Cl)c1ccncc1	0	2	1	2	.	.
Cc1ccc(NC(=O)CSc2nnc(-c3cnccn3)n2Cc2ccco2)cc1	23*	0	-2	.	-4	0
C[C@H](CO)N1C[C@H](C)[C@H](CN(C)C(=O)Nc2ccc3c(c2)OCO3)Oc2ccc(NC(=O)Cc3ccccc3)cc2C1=O	.	.	.	-1	.	.
CCOC(=O)c1sc(-c2ccccc2)cc1N	9.0*	0	0	.	6	6.4*
Cc1ccc(-c2cc(C(=O)NCc3cnn(C)c3)c3cc(Br)ccc3n2)cc1	12*	1	5	.	2	6.6*
COc1ccc(NC(=O)N(C)C[C@H]2Oc3ccc(NC(=O)Nc4ccccc4)cc3CC(=O)N([C@@H](C)CO)C[C@H]2C)cc1	.	.	.	-3	.	.
O=C(Nc1ccc(N2CCOCC2)cc1)c1ccc([N+](=O)[O-])o1	15*	9	-2	-5	18*	7.3*
CCOC(=O)Cn1cncc1-c1ccc([N+](=O)[O-])cc1	13*	1	-2	.	6	3
CCC(=O)N1[C@@H](CO)[C@@H]2c3ccccc3N(C(=O)NC(C)C)C[C@@H]21	.	.	.	2	.	.
O=C(NCC[C@@H]1CC[C@@H](NC(=O)C2CCCCC2)[C@H](CO)O1)c1ccc(F)cc1	.	.	.	3	.	.
Cc1nnc(SCc2nc3ccccc3s2)n1-c1ccccc1	7	15	2	.	.	.
O=C1/C(=C/c2ccco2)Cc2ccccc21	11*	-4	2	-1	13*	4
CCc1ccc(NC(=O)c2ccccc2Br)cc1	9.9*	0	0	0	5	10*
O=C(CSc1cccc[n+]1[O-])Nc1cc([N+](=O)[O-])ccc1Cl	1	0	-3	0	.	.
SMILES	SMARCA2 activ	MC4R antagonist	MC4R barr agon	CFTR F508del cor	SMARCA2 conf	VP16 Luc act
CC(=O)Nc1cc(-c2ccc(C(=O)N3CCOCC3)cc2)cn2c(-c3cccc(C(C)=O)c3)cnc12	0	19	2	4	.	.
COc1cccc(C(=O)N2C[C@H]3[C@@H](c4ccccc42)[C@H](CO)N3C(=O)c2ccccc2)c1	.	.	.	-1	.	.
O=C(Cn1cncn1)N/N=C/c1cccc(Cl)c1	8.3*	-2	-1	2	1	-1
O=C(Nc1ccccn1)C(=O)N1CCCCC1	8.2*	0	-2	.	4	2
COCCn1c(=NC(=O)c2ccc3c(c2)OCCO3)sc2cc(S(N)(=O)=O)ccc21	-3	4	5	4	.	.
COc1cccc(NC(=O)N[C@@H]2C=C[C@H](CC(=O)N3CCN(C)CC3)O[C@@H]2CO)c1	.	.	.	-3	.	.
C[C@@H]1CN([C@H](C)CO)C(=O)c2cccc(N(C)C)c2O[C@H]1CN(C)S(=O)(=O)c1ccc(F)cc1	.	.	.	1	.	.
Cc1cccc(NC(=O)c2ccc([N+](=O)[O-])o2)n1	11*	-4	-2	.	15*	3
C/C(=N/NC(=O)c1ccco1)c1cccnc1	8.3*	-3	3	3	-1	4
O=[N+]([O-])c1cccc(COc2ccc(CO)cc2)c1	9.4*	.	.	6	9.1*	13*
O=C1C(=Cc2cccs2)CCc2ccccc21	10*	.	.	1	8.2*	7.0*
O=C(c1ccccc1)N1CCc2ccccc21	0	-7	2	.	.	.
COC(=O)c1c(N2C(=O)[C@H]3[C@@H](C2=O)[C@]2(C(=O)Nc4c(C)cc(C)cc42)N2CCC[C@@H]32)sc(C)c1C	0	18	1	5	.	.
O=C(Nc1ccccc1C(=O)NCc1ccccc1)C1=CSCCO1	12*	9	-2	3	-2	1
COc1ccc(C2CN=NC23CCCc2ccccc2C3=O)cc1 (configuration not stated)	-5	-2	-1	.	.	.
Cc1ccnc(NC(=O)Cc2ccc(-c3ccccc3)cc2)c1	42*	4	-1	-3	37*	9.1*
CO[C@@H]1CN(C)C(=O)c2cc(NS(C)(=O)=O)ccc2OC[C@H](C)N(C(=O)C2CCCC2)C[C@@H]1C	.	.	.	0	.	.
O=C(O)c1ccc(N/N=C/c2cc3cc4c(cc3nc2Cl)OCCO4)cc1	8.4*	-1	-1	-3	8	11*
COc1cccc(C(=O)N/N=C/C(Br)=C/c2ccccc2)c1	12*	3	0	.	5	3
O=C(C[C@H]1C[C@@H]2c3cc(NC(=O)Nc4ccccc4)ccc3O[C@@H]2[C@H](CO)O1)NCc1ccccn1	.	.	.	0	.	.
